The results in this text go back to ChEMBL document CHEMBL3797184, “Benzo[d]thiazol-2-yl(piperazin-1-yl)methanones as new anti-mycobacterial chemotypes: Design, synthesis, biological evaluation and 3D-QSAR studies” (Eur J Med Chem, 2016).

≈ marks a conversion by molar mass, not a printed value. Where only a bound is given, the exact number is not on record here.

Data set [1] has as its system Mycobacterium tuberculosis. Briefly: Antitubercular activity against Mycobacterium tuberculosis H37Rv ATCC 27294 after 28 days by two-fold serial dilution method. Type of data set: functional. The following applies: for MIC: Mycobacterium tuberculosis, H37Rv ATCC 27294, 672 h. The method in brief:
(§1)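 NCCLS-recommended agar dilution run in triplicate against H37Rv ATCC 27294. Two-fold dilutions (50.0 to 0.4 µg/mL) in Middlebrook 7H11 agar with OADC. Inoculum came from fresh 7H11/OADC slants, adjusted to 1 mg/mL wet weight in 0.05% Tween 80 saline and diluted 10^-2 (~10^7 cfu/mL). 5 µL was spotted per tube, incubated at 37 °C and read at 28 days as MIC.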

Data set [2] has as its system Mycobacterium tuberculosis. Briefly: Antitubercular activity against Mycobacterium tuberculosis clinical isolate by BACTEC 460 TB method. It counts as functional.
The nature of data set [3]: Cytotoxicity against mouse RAW264.7 cells at 50 ug/ml after 72 hrs by MTT assay. It counts as cell-based. The following applies: read-out: INH. For orientation: Formazan colour is commonly taken as a measure of viable cells.
Data set [4] in a line: Therapeutic index, ratio of cytotoxicity against mouse RAW264.7 cells to antitubercular activity against Mycobacterium tuberculosis H37Rv ATCC 27294. Type of data set: cell-based. The note with it: read-out: TI.
The subject of data set [5] is Mycobacterium tuberculosis. The data set can be described thus: Antitubercular activity against Mycobacterium tuberculosis […] by microplate Alamar blue assay. It counts as functional. A general note: Alamar Blue is a resazurin reagent that responds to reducing activity.
For data set [6], the system named is Mycobacterium tuberculosis. Briefly: Antitubercular activity against Mycobacterium tuberculosis. Type of data set: functional. A digest of the protocol:
as §1

Usually MIC stands for the lowest concentration found to suppress growth. A high value points to a less susceptible organism. With `CCOC(=O)c1nc2ccccc2s1`, in data set [1], the lowest concentration to inhibit growth (MIC) was 121 µM (≈ 25 µg/mL).
Regarding `O=C(c1nc2ccccc2s1)N1CCSCC1`, the MIC in data set [1] was 94.6 µM (≈ 25 µg/mL).
`Cc1c(CN2CCN(C)CC2)cc(-c2ccc(Cl)cc2)n1-c1ccc(Cl)cc1` gave an MIC in data set [2] of 1.5 µg/mL (≈ 3.62 µM).
Turning to `O=C(c1nc2cc(Cl)ccc2s1)N1CCN(c2cnccn2)CC1`, in data set [1], the “-logMIC” value stood at 4.76 and 17.4 µM (≈ 6.25 µg/mL) was the least that counted as inhibitory (MIC). Besides, in data set [3], the cytotoxicity at 72 h, 50 ug/ml is 54.9%.
The corresponding values for `O=C(c1nc2ccccc2s1)N1CCN(c2ccncc2)CC1` are 5.02, 9.63 µM (≈ 3.12 µg/mL) and 62%.
The corresponding values for `O=C(c1nc2cc(Cl)ccc2s1)N1CCN(C(c2ccccc2)c2ccccc2)CC1` are 5.76, 1.74 µM (≈ 0.78 µg/mL) and 52.9%.
Regarding `COc1ccc(N2CCN(C(=O)c3nc4ccccc4s3)CC2)cc1`, in data set [1], the “-logMIC” value turned out to be 4.45 and the MIC came to 35.4 µM (≈ 12.5 µg/mL).
On to `CC(=O)c1ccc(N2CCN(C(=O)c3nc4ccccc4s3)CC2)cc1`, for which, in data set [1], the “-logMIC” value is 5.37 and inhibition of growth (MIC) required 4.27 µM (≈ 1.56 µg/mL). The cytotoxicity at 72 h, 50 ug/ml in data set [3] is 62.3%.
On to `CCOC(=O)c1nc2cc(Cl)ccc2s1`, for which the MIC in data set [1] was found to be 12.9 µM (≈ 3.13 µg/mL). For the same compound, the cytotoxicity at 72 h, 50 ug/ml in data set [3] stood at 37.4%.
With `COc1ccccc1N1CCN(C(=O)c2nc3cc(Cl)ccc3s2)CC1`, in data set [1], the “-logMIC” value turned out to be 5.09 and the MIC was determined as 8.06 µM (≈ 3.13 µg/mL). Besides, in data set [3], the cytotoxicity at 72 h, 50 ug/ml worked out at 63.4%.
The corresponding values for `CC(=O)c1ccc(N2CCN(C(=O)c3nc4cc(C(F)(F)F)ccc4s3)CC2)cc1` are 4.84, 14.4 µM (≈ 6.25 µg/mL) and 30.6%.
The corresponding values for `COc1ccccc1N1CCN(C(=O)c2nc3ccccc3s2)CC1` are 5.05, 8.84 µM (≈ 3.12 µg/mL) and 53.4%.
In the case of `O=C(c1nc2ccccc2s1)N1CCN(c2ccccc2)CC1`, in data set [1], the “-logMIC” value was found to be 5.32 and inhibition of growth (MIC) required 4.82 µM (≈ 1.56 µg/mL). For the same compound, the cytotoxicity at 72 h, 50 ug/ml in data set [3] came to 67.2%.
Consider `COc1ccccc1N1CCN(C(=O)c2nc3cc(C(F)(F)F)ccc3s2)CC1`, for which 59.3 µM (≈ 25 µg/mL) was the least that counted as inhibitory in data set [1] (MIC).
The compound `O=C(c1nc2cc(C(F)(F)F)ccc2s1)N1CCOCC1` yielded an MIC in data set [1] of 2.47 µM (≈ 0.781 µg/mL). The cytotoxicity at 72 h, 50 ug/ml in data set [3] was 24.6%. For the same compound, the selectivity ratio in data set [4] was above 60.
In turn, `O=C(c1nc2cc(Cl)ccc2s1)N1CCOCC1` had an MIC in data set [1] of 22.1 µM (≈ 6.25 µg/mL). For the same compound, the cytotoxicity at 72 h, 50 ug/ml in data set [3] came to 26.1%.
The corresponding values for `CCOC(=O)c1nc2cc(C(F)(F)F)ccc2s1` are 22.7 µM (≈ 6.25 µg/mL) and 29.1%.
In data set [1], `O=C(c1nc2cc(C(F)(F)F)ccc2s1)N1CCN(c2ccccc2)CC1` displayed an MIC of 31.9 µM (≈ 12.5 µg/mL).
For the compound `O=C(c1nc2cc(Cl)ccc2s1)N1CCN(c2ccccc2)CC1`, in data set [1], the “-logMIC” value came out at 4.76 and inhibition of growth (MIC) required 17.5 µM (≈ 6.25 µg/mL). In data set [3], the cytotoxicity at 72 h, 50 ug/ml came out at 41.2%.
The corresponding values for `O=C(c1nc2cc(C(F)(F)F)ccc2s1)N1CCN(c2ccncc2)CC1` are 5.1, 7.96 µM (≈ 3.12 µg/mL) and 17.5%.
The corresponding values for `COc1ccc(N2CCN(C(=O)c3nc4cc(C(F)(F)F)ccc4s3)CC2)cc1` are 5.13, 7.42 µM (≈ 3.13 µg/mL) and 19.4%.
Consider `CC(=O)c1ccc(N2CCN(C(=O)c3nc4cc(Cl)ccc4s3)CC2)cc1`, for which, in data set [1], the “-logMIC” value is 5.41 and the MIC is 3.9 µM (≈ 1.56 µg/mL). Besides, in data set [3], the cytotoxicity at 72 h, 50 ug/ml was found to be 30.8%.
The corresponding values for `CN1CCN(C(=O)c2nc3cc(C(F)(F)F)ccc3s2)CC1` are 4.72, 19 µM (≈ 6.25 µg/mL) and 12.6%.
In turn, `O=C(c1nc2cc(C(F)(F)F)ccc2s1)N1CCCCC1` gave an MIC in data set [1] of 39.8 µM (≈ 12.5 µg/mL).
As to `CC(=O)N1CCN(C(=O)c2nc3cc(C(F)(F)F)ccc3s2)CC1`, in data set [1], the “-logMIC” value came to 5.36 and inhibition of growth (MIC) required 4.37 µM (≈ 1.56 µg/mL). The cytotoxicity at 72 h, 50 ug/ml in data set [3] is 20.2%.
In data set [1], `CN1CCN(C(=O)c2nc3cc(Cl)ccc3s2)CC1` had an MIC of 84.5 µM (≈ 25 µg/mL).
Same read-out and setting: in the case of `O=C(c1nc2ccccc2s1)N1CCCCC1` it was 101 µM (≈ 25 µg/mL).
Turning to `COc1ccc(N2CCN(C(=O)c3nc4cc(Cl)ccc4s3)CC2)cc1`, in data set [1], the “-logMIC” value is given as 5.09 and inhibition of growth (MIC) required 8.06 µM (≈ 3.13 µg/mL). For the same compound, in data set [3], the cytotoxicity at 72 h, 50 ug/ml was determined as 42.8%.
Consider `O=C(c1nc2cc(Cl)ccc2s1)N1CCN(c2ccncc2)CC1`, for which, in data set [1], the “-logMIC” value came to 4.46 and it took 34.8 µM (≈ 12.5 µg/mL) to inhibit growth (MIC).
Regarding `O=C(c1nc2cc(C(F)(F)F)ccc2s1)N1CCN(c2cnccn2)CC1`, in data set [1], the “-logMIC” value is 5.1 and the MIC stood at 7.94 µM (≈ 3.12 µg/mL). For the same compound, the cytotoxicity at 72 h, 50 ug/ml in data set [3] turned out to be 28.1%.
Turning to `CN1CCN(/N=C\c2cc(C(F)(F)F)nc3c(C(F)(F)F)cccc23)CC1`, it took 3.56 µg/mL (≈ 9.12 µM) to inhibit growth in data set [5] (MIC).
In the case of `CC(=O)N1CCN(C(=O)c2nc3cc(Cl)ccc3s2)CC1`, in data set [1], the “-logMIC” value stood at 4.41 and the lowest concentration to inhibit growth (MIC) was 38.6 µM (≈ 12.5 µg/mL).
In the case of `CN1CCN(C(=O)c2nc3ccccc3s2)CC1`, in data set [1], the “-logMIC” value worked out at 4.92 and 12 µM (≈ 3.13 µg/mL) was the least that counted as inhibitory (MIC). Besides, the cytotoxicity at 72 h, 50 ug/ml in data set [3] turned out to be 52.1%.
The corresponding values for `O=C(c1nc2ccccc2s1)N1CCN(c2cnccn2)CC1` are 4.72, 19.2 µM (≈ 6.25 µg/mL) and 65.3%.
The corresponding values for `O=C(c1nc2ccccc2s1)N1CCN(C(c2ccccc2)c2ccccc2)CC1` are 5.72, 1.89 µM (≈ 0.782 µg/mL) and 60.7%.
For the compound `O=C(c1nc2ccccc2s1)N1CCOCC1`, in data set [1], the minimum inhibitory concentration (MIC) stood at 6.28 µM (≈ 1.56 µg/mL). Moreover, the cytotoxicity at 72 h, 50 ug/ml in data set [3] was determined as 36.2%.
`O=C(c1nc2cc(Cl)ccc2s1)N1CCCCC1`: in data set [1], the MIC came out at 44.5 µM (≈ 12.5 µg/mL).
Same read-out and setting: the same measure for `O=C(c1nc2cc(C(F)(F)F)ccc2s1)N1CCN(C(c2ccccc2)c2ccccc2)CC1`: 51.9 µM (≈ 25 µg/mL).
As for `O=C(c1nc2cc(Cl)ccc2s1)N1CCSCC1`, the MIC in data set [1] was found to be 20.9 µM (≈ 6.25 µg/mL). In addition, the cytotoxicity at 72 h, 50 ug/ml in data set [3] stood at 62.5%.
`CC(C)C(NC(=O)OCC1c2ccccc2-c2ccccc21)C(=O)O/N=C1\c2ccccc2-c2c1c(N1CCN(c3ccccn3)CC1)nc1ccc(Br)cc21` (stereo not drawn) displayed an MIC in data set [6] of 1.47 µg/mL (≈ 1.82 µM).
As to `CC(=O)N1CCN(C(=O)c2nc3ccccc3s2)CC1`, in data set [1], the “-logMIC” value stood at 5.27 and the MIC stood at 5.39 µM (≈ 1.56 µg/mL). Besides, in data set [3], the cytotoxicity at 72 h, 50 ug/ml is 48.8%.
As for `O=C(c1nc2cc(C(F)(F)F)ccc2s1)N1CCSCC1`, 2.35 µM (≈ 0.781 µg/mL) was the least that counted as inhibitory in data set [1] (MIC). In addition, the cytotoxicity at 72 h, 50 ug/ml in data set [3] came to 18.1%. The selectivity ratio in data set [4] was above 60.
Regarding `CC[C@@H](CO)NCCN[C@@H](CC)CO` [ETHAMBUTOL], the MIC in data set [1] is 7.64 µM (≈ 1.56 µg/mL).
In data set [1], `NNC(=O)c1ccncc1` [ISONIAZID] returned an MIC of 0.72 µM (≈ 0.0987 µg/mL).
On the same count and under the same terms, the same measure for `NC(=O)c1cnccn1` [PYRAZINAMIDE]: 50.8 µM (≈ 6.25 µg/mL).
Same read-out and setting: in the case of `CO[C@H]1/C=C/O[C@@]2(C)Oc3c(C)c(O)c4c(O)c(c(/C=N/N5CCN(C)CC5)c(O)c4c3C2=O)NC(=O)/C(C)=C\C=C\[C@H](C)[C@H](O)[C@@H](C)[C@@H](O)[C@@H](C)[C@H](OC(C)=O)[C@@H]1C` [RIFAMPIN] it was 0.24 µM (≈ 0.198 µg/mL).
